The target in one assay is T1, Splicing factor 45 (Homo sapiens, UniProt Q96I25).
T1 sequence (Q96I25 whole entry): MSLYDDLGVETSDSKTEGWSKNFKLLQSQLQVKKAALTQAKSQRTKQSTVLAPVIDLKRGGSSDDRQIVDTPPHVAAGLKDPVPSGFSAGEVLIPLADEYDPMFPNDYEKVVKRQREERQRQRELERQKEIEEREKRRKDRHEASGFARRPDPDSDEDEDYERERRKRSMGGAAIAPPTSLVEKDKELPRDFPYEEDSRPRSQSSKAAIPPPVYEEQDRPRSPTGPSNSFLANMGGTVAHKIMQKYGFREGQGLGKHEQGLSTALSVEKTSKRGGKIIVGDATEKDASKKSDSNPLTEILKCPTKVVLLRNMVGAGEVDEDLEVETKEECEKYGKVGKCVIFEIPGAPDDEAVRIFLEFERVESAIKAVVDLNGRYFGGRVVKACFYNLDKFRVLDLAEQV
Put plainly: Binding affinity to His-Z-tagged SPF45 (unknown origin) UHM domain expressed in Escherichia coli BL21 (DE3) cells by ITC analysis. Put shortly: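 SPF45 UHM domain expressed in BL21 (DE3) as His-Ztag fusion (0.5 mM IPTG, overnight at 20 °C), then Ni-NTA, TEV cleavage of tag, ion exchange and size exclusion. ITC: 5–20 μM protein in cell titrated with 10-fold concentrated peptide, 1.5 μL injections. One-site binding fit; errors are SD of fitting errors by error propagation.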
(ITC needs no label: the signal is the heat of the interaction.)

Assay [1] has as its target T2, Splicing factor 45 (Homo sapiens) (UniProt Q96I25).
T2 sequence (whole entry): T1 sequence (Q96I25 whole entry)
The assay is described as follows: Inhibition of SPF45-mediated splicing in human HeLa nuclear extracts assessed as reduction in complex A formation during spliceosome-assembly at 25 to 500 uM incubated for 20 mins before addition of IgM pre-mRNA as the splicing substrate by agarose gel electrophoresis. Format: tissue-based. Particulars: dose 25-500 µM. The method, boiled down: (§1)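 Peptide added to 25–500 μM final and held 20 min on ice before pre-mRNA. Spliced product normalized to the no-peptide control; SD from two independent experiments. Complex formation read by agarose gel electrophoresis.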

For assay [2], the target named is T2, Splicing factor 45 (Homo sapiens). Put plainly: Inhibition of SPF45-mediated splicing in human HeLa nuclear extracts assessed as splicing products formation at 25 to 500 uM incubated for 20 mins before addition of IgM pre-mRNA as the splicing substrate by agarose gel electrophoresis. Set-up: scale not given: the % may be the effect or the level left. The following applies: dose 25-500 µM. Put shortly:
as §1

The target is the same in assay [3]. The assay is described as follows: Inhibition of SPF45-mediated splicing in human HeLa nuclear extracts assessed as reduction in splicing products formation at 500 uM incubated for 20 mins before addition of IgM pre-mRNA as the splicing substrate by agarose gel electrophoresis. The method, boiled down: as §1
For the next assay, the species on record is Homo sapiens. Put plainly: Selectivity index, ratio of Kd for U2AF65 UHM domain to Kd for His-Z-tagged SPF45 (unknown origin) UHM domain.

Data on nine molecules can be found in ChEMBL document CHEMBL4673204, “Rational Design of Cyclic Peptide Inhibitors of U2AF Homology Motif (UHM) Domains To Modulate Pre-mRNA Splicing” (J Med Chem, 2016).

A word on the Kd: it is the constant that tells how readily two partners part at equilibrium.

SMILES strings stand for the structures. Activity calls are given as the source filed them. No cut-off for these calls is given here. Peptide text beside a SMILES is read from it.

The molecule `N=C(N)NCCC[C@H](NC(=O)[C@H]1CCC(=O)NCCCC[C@@H](N)C(=O)N[C@@H](CO)C(=O)N[C@@H](CCCNC(=N)N)C(=O)N[C@@H](Cc2c[nH]c3ccccc23)C(=O)N[C@@H](CC(=O)O)C(=O)N1)C(=O)O` showed a Kd on Splicing factor 45 of 510 nM. Still for that read-out and setting: under `N=C(N)NCCC[C@@H]1NC(=O)[C@H](CO)NC(=O)[C@H](N)CCCCNC(=O)CC[C@H](C(=O)N[C@@H](Cc2ccc(O)cc2)C(=O)O)NC(=O)[C@H](CC(=O)O)NC(=O)[C@H](Cc2c[nH]c3ccccc23)NC1=O` stands 1850 nM; under `CN1CCCC[C@@H](N)C(=O)N[C@@H](CO)C(=O)N[C@@H](CCCNC(=N)N)C(=O)N[C@@H](Cc2c[nH]c3ccccc23)C(=O)N[C@@H](CC(=O)O)C(=O)N[C@@H](C(=O)N[C@@H](CCCCN)C(=O)O)CCC1=O`, 1260 nM. As for `N=C(N)NCCC[C@@H]1NC(=O)[C@H](CO)NC(=O)[C@H](N)CCCCNC(=O)CC[C@H](C(=O)N[C@@H](CCCCN)C(=O)O)NC(=O)[C@H](CC(=O)O)NC(=O)[C@H](Cc2c[nH]c3ccccc23)NC1=O`, the inhibition entry in assay [1] and in assay [3] was “Active” throughout. Moreover, the Activity in assay [2] amounted to 29%. Moreover, the Ratio in the assay filed under Homo sapiens came to 270. The same molecule came in with a Kd at Splicing factor 45 of 180 nM. Consider `N=C(N)NCCC[C@@H]1NC(=O)[C@H](CO)NC(=O)[C@H](N)CCCCNC(=O)CC[C@H](C(=O)O)NC(=O)[C@H](CC(=O)O)NC(=O)[C@H](Cc2c[nH]c3ccccc23)NC1=O`, for which the Kd on Splicing factor 45 was 1400 nM. On the same count and under the same terms, under `N=C(N)NCCC[C@@H]1NC(=O)[C@H](CO)NC(=O)[C@H](N)CCCCNC(=O)CC[C@H](C(=O)NC(CCCCN=C(N)N)C(=O)O)NC(=O)[C@H](CC(=O)O)NC(=O)[C@H](Cc2c[nH]c3ccccc23)NC1=O` (some centres undefined) stands 750 nM; under `N=C(N)NCCC[C@@H]1NC(=O)[C@H](CO)NC(=O)[C@H](N)CCCCNC(=O)CC[C@H](C(=O)N[C@@H](Cc2c[nH]c3ccccc23)C(=O)O)NC(=O)[C@H](CC(=O)O)NC(=O)[C@H](Cc2c[nH]c3ccccc23)NC1=O`, 800 nM; under `N=C(N)NCCC[C@@H]1NC(=O)[C@H](CO)NC(=O)[C@H](N)CCCCNC(=O)CC[C@H](C(=O)N[C@@H](Cc2cnc[nH]2)C(=O)O)NC(=O)[C@H](CC(=O)O)NC(=O)[C@H](Cc2c[nH]c3ccccc23)NC1=O`, 960 nM. As to `N=C(N)NCCC[C@H](NC(=O)[C@H](CO)NC(=O)[C@@H](N)CCCCN)C(=O)N[C@@H](Cc1c[nH]c2ccccc12)C(=O)N[C@@H](CC(=O)O)C(=O)N[C@@H](CCC(=O)O)C(=O)O` (H-KSRWDE-OH), in the assay filed under Homo sapiens, the Ratio turned out to be 9. Besides, the equilibrium dissociation constant (Kd) on Splicing factor 45 amounted to 15700 nM.
